Assay results: ChEMBL document CHEMBL4680084, “New β-Lactam Derivatives Modulate Cell Adhesion and Signaling Mediated by RGD-Binding and Leukocyte Integrins” (J Med Chem, 2016)
Activity calls are given as the source filed them. The rule behind the calls is not given here.

What was measured:
Integrin alpha-V/beta-5 [1] = biological target: T1, Integrin alpha-V/beta-5 (Homo sapiens, UniProt P06756+P18084); experiment: Agonist activity at alphaVbeta5 in human MCF7 cells assessed as increase in cell adhesion to fibrinogen pre-incubated for 30 mins before fibrinogen and further incubated for 1 hr by nitrophenyl-N-acetyl-beta-D-glucosaminide substrate based chromogenic assay
Outline: (§1)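 Compound or methanol vehicle pre-incubated with cells for 30 min at room temperature. Cells then plated on wells coated overnight at 4 °C with fibronectin 10 µg/mL (SK-MEL-24, K562, HT-29) or fibrinogen 10 µg/mL (MCF7, HEL). Seeding was 50,000 cells/well, or 100000 for HEL. Adhesion ran 1 h at room temperature. Wells washed with 1% BSA/PBS. Adherent cells read by hexosaminidase substrate, absorbance 405 nm. Quadruplicate, at least three repeats.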

Integrin alpha-V/beta-6 [2] = biological target: T2, Integrin alpha-V/beta-6 (Homo sapiens, UniProt P06756+P18564); experiment: Agonist activity at alphaVbeta6 in human HT-29 cells assessed as increase in cell adhesion to fibronectin pre-incubated for 30 mins before fibronectin and further incubated for 1 hr by nitrophenyl-N-acetyl-beta-D-glucosaminide substrate based chromogenic assay; outline: as §1
HEL = experiment: Toxicity in human HEL cells assessed as induction of cell necrosis and/or apoptosis incubated for 3 hrs by annexin V-PE and 7-AAD staining based by flow cytometry
Outline: (§2)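 After 3 h incubation, cells resuspended in complete medium and stained with annexin V-PE/7-AAD reagent for 20 min at room temperature in the dark. Flow cytometry sorted cells into viable, early apoptotic and late apoptotic/necrotic populations.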

Integrin alpha-V/beta-3 [3] = biological target: T3, Integrin alpha-V/beta-3 (Homo sapiens, UniProt P05106+P06756); experiment: Antagonist activity at alphaVbeta3 in human SK-MEL-24 cells assessed as reduction in cell adhesion to fibronectin pre-incubated for 30 mins before fibronectin and further incubated for 1 hr by nitrophenyl-N-acetyl-beta-D-glucosaminide substrate based chromogenic assay
Outline: (§3)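 Compound or methanol vehicle pre-incubated with cells for 30 min at room temperature. Cells then plated on wells coated overnight at 4 °C with fibronectin 10 µg/mL (SK-MEL-24, K562, HT-29) or fibrinogen 10 µg/mL (MCF7, HEL). Seeding was 50,000 cells/well, or 100000 for HEL. Adhesion ran 1 h at room temperature. Wells washed with 1% BSA/PBS. Quadruplicate, at least three repeats.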

Integrin alpha-4/beta-1 [4] = biological target: T4, Integrin alpha-4/beta-1 (Homo sapiens, UniProt P05556+P13612); experiment: Agonist activity at alpha4beta1 in human Jurkat E6.1 cells assessed as increase in HUTS-21 antibody binding by flow cytometry analysis; type: cell-based; details: filed as agonist
Outline: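 Jurkat E6.1 cells at 10⁶/mL in 1% BSA/HBSS incubated 30 min at 37 °C with compound. PE-labelled HUTS-21 mAb then added for 45 min at room temperature. Cells washed, 10,000 analysed by flow cytometry. MFI corrected to isotype control set to 0. Four independent experiments in duplicate.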

Integrin alpha-V/beta-5 [5] = biological target: T1, Integrin alpha-V/beta-5; experiment: Antagonist activity at alphaVbeta5 in human MCF7 cells assessed as reduction in cell adhesion to fibrinogen pre-incubated for 30 mins before fibrinogen and further incubated for 1 hr by nitrophenyl-N-acetyl-beta-D-glucosaminide substrate based chromogenic assay; outline: as §3
Integrin alpha-5/beta-1 [6] = biological target: T5, Integrin alpha-5/beta-1 (Homo sapiens, UniProt P05556+P08648); experiment: Agonist activity at alpha5beta1 in human K562 cells assessed as increase in cell adhesion to fibronectin pre-incubated for 30 mins before fibronectin and further incubated for 1 hr by nitrophenyl-N-acetyl-beta-D-glucosaminide substrate based chromogenic assay; outline: as §1
[7] = biological target: T6, Integrin alpha-IIb/beta-3 (Homo sapiens, UniProt P05106+P08514); experiment: Antagonist activity at alpha2bbeta3 in human HEL cells assessed as reduction in cell adhesion to fibrinogen pre-incubated for 30 mins before fibrinogen and further incubated for 1 hr by nitrophenyl-N-acetyl-beta-D-glucosaminide substrate based chromogenic assay; outline: as §3
Integrin alpha-V/beta-6 [8] = biological target: T2, Integrin alpha-V/beta-6; experiment: Inhibition of fibronectin binding to alphaVbeta6 isolated form human HT-29 cells incubated for 1 hr by […] competitive solid-phase binding assay; type: tissue-based
Integrin alpha-V/beta-6 [9] = biological target: T2, Integrin alpha-V/beta-6; experiment: Antagonist activity at alphaVbeta6 in human HT-29 cells assessed as reduction in cell adhesion to fibronectin pre-incubated for 30 mins before fibronectin and further incubated for 1 hr by nitrophenyl-N-acetyl-beta-D-glucosaminide substrate based chromogenic assay; outline: as §3
Integrin alpha-V/beta-3 [10] = biological target: T3, Integrin alpha-V/beta-3; experiment: Agonist activity at alphaVbeta3 in human SK-MEL-24 cells assessed as increase in cell adhesion to fibronectin pre-incubated for 30 mins before fibronectin and further incubated for 1 hr by nitrophenyl-N-acetyl-beta-D-glucosaminide substrate based chromogenic assay; outline: as §1
Integrin alpha-5/beta-1 [11] = biological target: T5, Integrin alpha-5/beta-1; experiment: Antagonist activity at alpha5beta1 in human K562 cells assessed as reduction in cell adhesion to fibronectin pre-incubated for 30 mins before fibronectin and further incubated for 1 hr by nitrophenyl-N-acetyl-beta-D-glucosaminide substrate based chromogenic assay; outline: as §1
MCF7 = experiment: Toxicity in human MCF7 cells assessed as induction of cell necrosis and/or apoptosis incubated for 3 hrs by annexin V-PE and 7-AAD staining based by flow cytometry; details: mcf7, 3 h; outline: as §2
Integrin alpha-4/beta-1 [12] = biological target: T4, Integrin alpha-4/beta-1; experiment: Agonist activity at alpha4beta1 in human Jurkat E6.1 cells assessed as increase in cell adhesion to VCAM1 at 2 to 10 ug/ml pre-incubated for 30 mins and further incubated for 30 mins by nitrophenyl-N-acetyl-beta-D-glucosaminide substrate based chromogenic assay; details: filed as agonist, dose 2-10 µg/ml, time 60.0 min
[13] = biological target: T6, Integrin alpha-IIb/beta-3; experiment: Agonist activity at alpha2bbeta3 in human HEL cells assessed as increase in cell adhesion to fibrinogen pre-incubated for 30 mins before fibrinogen and further incubated for 1 hr by nitrophenyl-N-acetyl-beta-D-glucosaminide substrate based chromogenic assay; outline: as §3
Integrin alpha-V/beta-5 [14] = biological target: T1, Integrin alpha-V/beta-5; experiment: Inhibition of fibrinogen binding to alphaVbeta5 isolated form human mCf7 cells incubated for 1 hr by […] competitive solid-phase binding assay
Integrin alpha-4/beta-1 [15] = biological target: T4, Integrin alpha-4/beta-1; experiment: Agonist activity at alpha4beta1 in human Jurkat E6.1 cells assessed as increase in ERK1/2 phosphorylation at 1 to 100 nM by Western blot analysis; type: cell-based; details: filed as agonist, dose 1-100 nM
K562 = experiment: Toxicity in human K562 cells assessed as induction of cell necrosis and/or apoptosis incubated for 3 hrs by annexin V-PE and 7-AAD staining based by flow cytometry; details: k562, 3 h; outline: as §2
Integrin alpha-4/beta-1 [16] = biological target: T4, Integrin alpha-4/beta-1; experiment: Inhibition of fibronectin binding to […] isolated from human Jurkat E6.1 cells incubated for 1 hr by scintillation-proximity assay based competitive solid-phase binding assay; type: tissue-based
[17] = biological target: T7, Integrin alpha-L/beta-2 (LFA-1) (Homo sapiens, UniProt P05107+P20701); experiment: Antagonist activity at alphaLbeta2 in human Jurkat E6.1 cells assessed as reduction in cell adhesion to ICAM1 pre-incubated for 30 mins before ICAM1 and further incubated for 30 mins by […]; type: cell-based
Outline: (§4)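 Jurkat E6.1 cells labelled with CellTracker green CMFDA (12.5 µM, 30 min, 37 °C), washed, then pre-incubated 30 min at 37 °C with compound or methanol. Plated at 500,000/well on VCAM-1 (α4β1) or ICAM-1 (αLβ2) coated wells (5 µg/mL) for 30 min at 37 °C. Cells lysed in 0.5% Triton X-100; fluorescence read Ex485/Em535. Quadruplicate, at least three repeats.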

SK-MEL-24 = experiment: Toxicity in human SK-MEL-24 cells assessed as induction of cell necrosis and/or apoptosis incubated for 3 hrs by annexin V-PE and 7-AAD staining based by flow cytometry; details: sk-mel-24, 3 h; outline: as §2
Integrin alpha-V/beta-3 [18] = biological target: T3, Integrin alpha-V/beta-3; experiment: Inhibition of fibronectin binding to human recombinant alphaVbeta3 expressed in HEK293 cells incubated for 1 hr by […] competitive solid-phase binding assay; type: cell-based
Integrin alpha-5/beta-1 [19] = biological target: T5, Integrin alpha-5/beta-1; experiment: Inhibition of fibronectin binding to alpha5beta1 isolated from human K562 cells incubated for 1 hr by […] competitive solid-phase binding assay; type: tissue-based
Outline: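 Plates coated overnight at 4 °C in carbonate buffer pH 9.6 with fibronectin 0.5 µg/mL (αvβ3, αvβ6, α5β1), fibrinogen 10 µg/mL (αIIbβ3, αvβ5) or ICAM-1 (αLβ2). Blocked 1 h in buffer containing Ca/Mg/Mn 1 mM each and 1% BSA. Purified integrin (3–10 µg/mL) incubated with compound (10⁻⁴–10⁻¹⁰ M) 1 h at room temperature. Bound integrin detected with primary antibody then AlexaFluor488 secondary, Ex485/Em535. Duplicate, at least three repeats.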

[20] = biological target: T7, Integrin alpha-L/beta-2 (LFA-1); experiment: Agonist activity at alphaLbeta2 in human Jurkat E6.1 cells assessed as increase in cell adhesion to ICAM1 pre-incubated for 30 mins before ICAM1 and further incubated for 30 mins by […]; type: cell-based; outline: as §4
HT-29 = experiment: Toxicity in human HT-29 cells assessed as induction of cell necrosis and/or apoptosis incubated for 3 hrs by annexin V-PE and 7-AAD staining based by flow cytometry; details: ht-29, 3 h; outline: as §2

What does the source list for Cc1ccccc1NC(=O)N1C(=O)CC1CC(=O)O (stereo not given)?
EC50 (Integrin alpha-V/beta-5 [1]): > 5 µM; EC50 (Integrin alpha-V/beta-6 [2]): > 5 µM; Activity (HEL): Non-Toxic; IC50 (Integrin alpha-V/beta-3 [3]): > 5 µM; Activity (Integrin alpha-4/beta-1 [4]): Dose-dependent effect; IC50 (Integrin alpha-V/beta-5 [5]): > 5 µM; EC50 (Integrin alpha-5/beta-1 [6]): > 5 µM; IC50 [7]: > 5 µM; IC50 (Integrin alpha-V/beta-6 [8]): > 1 µM; IC50 (Integrin alpha-V/beta-6 [9]): > 5 µM; EC50 (Integrin alpha-V/beta-3 [10]): > 5 µM; IC50 (Integrin alpha-5/beta-1 [11]): > 5 µM; Activity (MCF7): Non-Toxic; Activity (Integrin alpha-4/beta-1 [12]): Active; EC50 [13]: > 5 µM; IC50 (Integrin alpha-V/beta-5 [14]): > 1 µM; Activity (Integrin alpha-4/beta-1 [15]): Active; Activity (K562): Non-Toxic; IC50 (Integrin alpha-4/beta-1 [16]): 0.0098 µM; IC50 [17]: > 5 µM; Activity (SK-MEL-24): Non-Toxic; IC50 (Integrin alpha-V/beta-3 [18]): > 1 µM; IC50 (Integrin alpha-5/beta-1 [19]): > 1 µM; EC50 [20]: > 5 µM; Activity (HT-29): Non-Toxic
